In ChEMBL document CHEMBL1138291, “Structure-activity studies of novel cyanoguanidine ATP-sensitive potassium channel openers for the treatment of overactive bladder” (J Med Chem, 2007):
Each block holds one compound with its values, some of them ahead of it.

Key:
[1] = Activity at Kir6.2 channel in Landrace pig bladder detrusor assessed as relaxation of electrically stimulated contraction; parameters: species or system Sus scrofa
[2] = Half life in dog at 100 nmol/kg, iv; type: ADME, organism-based, Canis lupus familiaris; details: in vivo
[3] = Half life in dog at 100 nmol/kg, po; type: ADME, organism-based, Canis lupus familiaris; details: in vivo
[4] = Oral bioavailability in dog at 100 nmol/kg, po; type: ADME, organism-based, Canis lupus familiaris; details: in vivo
[5] = Tmax in dog at 100 nmol/kg, po; type: ADME, organism-based, Canis lupus familiaris; details: in vivo
[6] = Plasma clearance in dog at 100 nmol/kg, iv; type: ADME, organism-based, Canis lupus familiaris
[7] = Tmax in dog at 10 nmol/kg, po; type: ADME, organism-based, Canis lupus familiaris; details: in vivo
[8] = Plasma clearance in dog at 10 nmol/kg, iv; type: ADME, organism-based, Canis lupus familiaris
[9] = Oral bioavailability in dog at 10 nmol/kg, po; type: ADME, organism-based, Canis lupus familiaris; details: in vivo
[10] = Half life in dog at 10 nmol/kg, po; type: ADME, organism-based, Canis lupus familiaris; details: in vivo
[11] = Half life in dog at 10 nmol/kg, iv; type: ADME, organism-based, Canis lupus familiaris; details: in vivo
Sus scrofa [12] = organism: Sus scrofa; experiment: Inhibition of unstable spontaneous bladder contractions in Landrace/Yorkshire pig bladder instability model; type: functional, organism-based
Sus scrofa [13] = experiment: Reduction of unstable spontaneous bladder contractions in Landrace/Yorkshire pig bladder instability model at 0.3 mg/kg, iv; type: functional; parameters: scale not given: the % may be the effect or the level left
Sus scrofa [14] = experiment: Reduction of blood pressure in pig at 1 mg/kg, iv; type: functional; parameters: scale not given: the % may be the effect or the level left
Outline: (§1)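 Conscious obstructed, telemetered pigs held in restraint cage with 20 gauge venous catheters in both ears for dosing and blood sampling; mean arterial pressure recorded, averaged over post-dose period as percent change from baseline.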

Portal vein = experiment: Effect on rat portal vein; type: functional, tissue-based
Sus scrofa [15] = experiment: Reduction of unstable spontaneous bladder contractions in Landrace/Yorkshire pig bladder instability model at 1 mg/kg, iv; type: functional; parameters: scale not given: the % may be the effect or the level left
Sus scrofa [16] = experiment: Reduction of blood pressure in pig at 0.3 mg/kg, iv; type: functional; parameters: scale not given: the % may be the effect or the level left; outline: as §1

Compound: Cc1ccc(C(=O)NC(N/C(=N/C#N)Nc2ccc(C(F)(F)F)nc2)C(C)(Cl)Cl)cc1 (stereo unspecified)
Log EC50 [1]: -5.15

Compound: Cc1cccc(C(=O)NC(N/C(=N/C#N)Nc2ccc(Cl)nc2)C(C)(Cl)Cl)c1 (stereo unspecified)
Log EC50 [1]: -5.42

Compound: CC(Cl)(Cl)[C@@H](NC(=O)c1ccc(Cl)cc1)N/C(=N/C#N)Nc1cccnc1
Log EC50 [1]: -5.26

Compound: Cc1cccc(C(=O)NC(N/C(=N/C#N)Nc2ccc(C(F)(F)F)nc2)C(C)(Cl)Cl)c1 (stereo unspecified)
Log EC50 [1]: -5.94

Compound: CC(O)(C(=O)Nc1ccc(C(=O)c2ccccc2)cc1)C(F)(F)F (single isomer, unassigned) [ZD-6169]
Tmax [7]: 0.4 h
clearance [8]: 11.2 mL/min/kg
bioavailability [9]: 43%
half-life [10]: 1.6 h
half-life [11]: 1.9 h

Compound: CC(Cl)(Cl)C(NC(=O)c1ccc(Cl)cc1)N/C(=N/C#N)Nc1ccc(Cl)nc1 (stereo unspecified)
Activity (Sus scrofa [12]): Dose-dependent effect
Activity (Sus scrofa [13]): 19.7%
Activity (Sus scrofa [14]): 36%
EC50 (Portal vein): 813 nM
Activity (Sus scrofa [15]): 90.7%
Activity (Sus scrofa [16]): 1.4%

Compound: CC(Cl)(Cl)C(NC(=O)c1cccc(F)c1)N/C(=N/C#N)Nc1ccc(Cl)nc1 (stereo unspecified)
Log EC50 [1]: -5.68

Compound: CC(Cl)(Cl)C(NC(=O)c1cc(Cl)cc(Cl)c1)N/C(=N/C#N)Nc1ccc(Cl)nc1 (stereo unspecified)
Log EC50 [1]: -5.44

Compound: CC(Cl)(Cl)C(NC(=O)c1ccc(Cl)cc1)N/C(=N/C#N)Nc1cccnc1Cl (stereo unspecified)
Log EC50 [1]: -6.16

Compound: CC(Cl)(Cl)C(NC(=O)c1cccs1)N/C(=N/C#N)Nc1ccc(C(F)(F)F)nc1 (stereo unspecified)
Log EC50 [1]: -5.44

Compound: CC(Cl)(Cl)C(NC(=O)c1ccc(F)cc1)N/C(=N/C#N)Nc1ccc(C(F)(F)F)nc1 (stereo unspecified)
Log EC50 [1]: -6.02

Compound: CC(Cl)(Cl)C(NC(=O)c1ccc(Cl)cc1)N/C(=N/C#N)Nc1ccc(F)nc1 (stereo unspecified)
Log EC50 [1]: -5.87

Compound: CC(Cl)(Cl)C(NC(=O)c1cc(F)cc(F)c1)N/C(=N/C#N)Nc1ccc(C(F)(F)F)nc1 (stereo unspecified)
half-life [2]: 5.5 h
half-life [3]: 6.9 h
bioavailability [4]: 100%
Log EC50 [1]: -5.54
Tmax [5]: 0.7 h
clearance [6]: 1 mL/min/kg

Compound: CC(Cl)(Cl)C(NC(=O)c1cc(Cl)cc(Cl)c1)N/C(=N/C#N)Nc1ccc(C(F)(F)F)nc1 (stereo unspecified)
Log EC50 [1]: -5.7

Compound: CC(Cl)(Cl)C(NC(=O)c1ccc(C(F)(F)F)cc1)N/C(=N/C#N)Nc1ccc(C(F)(F)F)nc1 (stereo unspecified)
Log EC50 [1]: -5.65

The remaining lines, values ahead:

Log EC50 [1]: -5.78
Compound: CC(Cl)(Cl)C(NC(=O)c1ccc(Cl)cc1)N/C(=N/C#N)Nc1ccc(C(F)(F)F)nc1 (stereo unspecified)

Log EC50 [1]: -5.71
Compound: CC(Cl)(Cl)C(NC(=O)c1cccc(F)c1)N/C(=N/C#N)Nc1ccc(C(F)(F)F)nc1 (stereo unspecified)

Log EC50 [1]: -5.98
Compound: CC(Cl)(Cl)C(NC(=O)c1ccc(Cl)cc1)N/C(=N/C#N)Nc1ccccc1F (stereo unspecified)

Log EC50 [1]: -5.35
Compound: CC(Cl)(Cl)C(NC(=O)c1cccc(Cl)c1)N/C(=N/C#N)Nc1ccc(Cl)nc1 (stereo unspecified)

half-life [2]: 9.9 h
half-life [3]: 15 h
bioavailability [4]: 100%
Tmax [5]: 0.4 h
clearance [6]: 2.17 mL/min/kg
Compound: CC(Cl)(Cl)C(NC(=O)c1ccc(Cl)cc1)NC(=NC#N)Nc1ccc(Cl)nc1 (stereo unspecified)

Log EC50 [1]: -5.28
Compound: CC(Cl)(Cl)C(NC(=O)c1cccc(Cl)c1)N/C(=N/C#N)Nc1ccc(C(F)(F)F)nc1 (stereo unspecified)

Log EC50 [1]: -6.23
Compound: CC(Cl)(Cl)C(NC(=O)c1ccc(Cl)cc1)N/C(=N/C#N)Nc1cncc(Br)c1 (stereo unspecified)

Log EC50 [1]: -6.6
Compound: COc1ncccc1N/C(=N\C#N)NC(NC(=O)c1ccc(Cl)cc1)C(C)(Cl)Cl (stereo unspecified)
